Source: ChEMBL document CHEMBL3046081, “Phytotoxic effect, uptake, and transformation of biochanin A in selected weed species” (J Agric Food Chem, 2012)
Calls of active or inactive are those of the source. The rule behind the calls is not given here.

Columns and labels:
Shoot [1] = test: Drug metabolism in Echinochloa crus-galli (barnyard grass) shoot assessed as transformation to genistein at 400 uM after 14 days measured per gm of dry weight by LC-MS analysis; assay type: ADME; details: 336 h
Method in brief: (§1)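 Pregerminated seeds, 14 per container, transplanted onto 0.5% agar medium containing biochanin A. Grown at 24 ± 1 °C under a 16 h light/8 h dark photoperiod and harvested 14 days after transplanting. Roots and shoots collected separately, blotted, washed twice, then freeze-dried. Tissue extracted by ASE at 40 °C and analysed by LC-ESI-MS against commercial standards. Two replicates per treatment.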

Echinochloa crus-galli = test: Phytotoxicity against Echinochloa crus-galli (barnyard grass) assessed as root growth inhibition at 100 to 400 uM after 2 weeks by agar medium bioassay; assay type: functional, organism-based
Method in brief: (§2)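 Agar bioassay with eight biochanin A doses (0–400 µM). Seeds were pregerminated 48 h at room temperature, then 10 seedlings were placed per Petri dish and grown 2 weeks at 24 ± 1 °C under a 16 h light/8 h dark cycle. […]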

Silene noctiflora = test: Phytotoxicity against Silene noctiflora assessed as root growth inhibition after 2 weeks by agar medium bioassay; assay type: functional, organism-based; details: 336 h
Method in brief: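 Agar bioassay with eight biochanin A doses (0–400 µM). Seeds were pregerminated 48 h at room temperature, then 10 seedlings (1–2 mm radicle) were placed per Petri dish. Plants grew 2 weeks at 24 ± 1 °C under a 16 h light/8 h dark cycle. Root length was measured, and EC values were taken from a four-parameter log-logistic nonlinear regression fit.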

Shoot [2] = test: Drug metabolism in Silene noctiflora shoot assessed as transformation to sissotrin at 400 uM after 14 days measured per gm of dry weight by LC-MS analysis; assay type: ADME; details: 336 h
Method in brief: (§3)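 Pregerminated seeds (14 per container) were grown on 20 mL 0.5% agar medium containing biochanin A, at 24 ± 1 °C with a 16 h light/8 h dark cycle. There were two replicates per treatment: 14 containers for S. noctiflora, 9 for G. molle and E. crus-galli. At 14 days, roots and shoots were harvested separately, washed, blotted and freeze-dried. Extraction was ASE at 40 °C, 1600 psi, 3 cycles. Analysis was LC-ESI-MS SIM against standards.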

Shoot [3] = test: Drug metabolism in Silene noctiflora shoot assessed as transformation to sissotrin at 20 uM after 14 days measured per gm of dry weight by LC-MS analysis; assay type: ADME; details: 336 h; method in brief: as §3
Root [4] = test: Drug metabolism in Silene noctiflora root assessed as transformation to sissotrin at 400 uM after 14 days measured per gm of dry weight by LC-MS analysis; assay type: ADME; details: 336 h; method in brief: as §1
Root [5] = test: Drug metabolism in Geranium molle root assessed as transformation to sissotrin at 20 uM after 14 days measured per gm of dry weight by LC-MS analysis; assay type: ADME; details: 336 h; method in brief: as §1
Shoot [6] = test: Drug metabolism in Geranium molle shoot assessed as transformation to p-coumaric acid at 400 uM after 14 days measured per gm of dry weight by LC-MS analysis; assay type: ADME; details: 336 h; method in brief: as §1
Root [7] = test: Drug metabolism in Echinochloa crus-galli (barnyard grass) root assessed as transformation to p-coumaric acid at 20 uM after 14 days measured per gm of dry weight by LC-MS analysis; assay type: ADME; details: 336 h; method in brief: as §1
Root [8] = test: Drug metabolism in Echinochloa crus-galli (barnyard grass) root assessed as transformation to genistein at 20 uM after 14 days measured per gm of dry weight by LC-MS analysis; assay type: ADME; details: 336 h; method in brief: as §1
Root [9] = test: Drug metabolism in Geranium molle root assessed as transformation to genistein at 20 uM after 14 days measured per gm of dry weight by LC-MS analysis; assay type: ADME; details: 336 h; method in brief: as §1
Root [10] = test: Drug metabolism in Silene noctiflora root assessed as transformation to genistein at 400 uM after 14 days measured per gm of dry weight by LC-MS analysis; assay type: ADME; details: 336 h; method in brief: as §1
Shoot [11] = test: Drug metabolism in Geranium molle shoot assessed as transformation to dihydrobiochanin A at 20 uM after 14 days measured per gm of dry weight by LC-MS analysis; assay type: ADME; details: 336 h; method in brief: as §1
Shoot [12] = test: Drug metabolism in Silene noctiflora shoot assessed as transformation to dihydrobiochanin A at 400 uM after 14 days measured per gm of dry weight by LC-MS analysis; assay type: ADME; details: 336 h; method in brief: as §1
Shoot [13] = test: Drug metabolism in Geranium molle shoot assessed as transformation to pratensein at 20 uM after 14 days measured per gm of dry weight by LC-MS analysis; assay type: ADME; details: 336 h; method in brief: as §1
Shoot [14] = test: Drug metabolism in Echinochloa crus-galli (barnyard grass) shoot assessed as transformation to sissotrin at 400 uM after 14 days measured per gm of dry weight by LC-MS analysis; assay type: ADME; details: 336 h; method in brief: as §1
Shoot [15] = test: Drug metabolism in Echinochloa crus-galli (barnyard grass) shoot assessed as transformation to sissotrin at 20 uM after 14 days measured per gm of dry weight by LC-MS analysis; assay type: ADME; details: 336 h; method in brief: as §1
Shoot [16] = test: Drug metabolism in Geranium molle shoot assessed as transformation to sissotrin at 20 uM after 14 days measured per gm of dry weight by LC-MS analysis; assay type: ADME; details: 336 h; method in brief: as §1
Root [17] = test: Drug metabolism in Geranium molle root assessed as transformation to dihydrobiochanin A at 400 uM after 14 days measured per gm of dry weight by LC-MS analysis; assay type: ADME; details: 336 h; method in brief: as §1
Root [18] = test: Drug metabolism in Silene noctiflora root assessed as transformation to dihydrobiochanin A at 400 uM after 14 days measured per gm of dry weight by LC-MS analysis; assay type: ADME; details: 336 h; method in brief: as §1
Root [19] = test: Drug metabolism in Silene noctiflora root assessed as transformation to dihydrobiochanin A at 20 uM after 14 days measured per gm of dry weight by LC-MS analysis; assay type: ADME; details: 336 h; method in brief: as §1
Shoot [20] = test: Drug uptake in Echinochloa crus-galli (barnyard grass) shoot at 400 uM after 14 days measured per gm of dry weight by LC-MS analysis; assay type: ADME; details: 336 h; method in brief: as §3
Shoot [21] = test: Drug uptake in Echinochloa crus-galli (barnyard grass) shoot at 20 uM after 14 days measured per gm of dry weight by LC-MS analysis; assay type: ADME; details: 336 h; method in brief: as §3
Shoot [22] = test: Drug uptake in Geranium molle shoot at 400 uM after 14 days measured per gm of dry weight by LC-MS analysis; assay type: ADME; details: 336 h; method in brief: as §3
Shoot [23] = test: Drug uptake in Geranium molle shoot at 20 uM after 14 days measured per gm of dry weight by LC-MS analysis; assay type: ADME; details: 336 h; method in brief: as §3
Root [24] = test: Drug uptake in Echinochloa crus-galli (barnyard grass) root at 400 uM after 14 days measured per gm of dry weight by LC-MS analysis; assay type: ADME; details: 336 h; method in brief: as §3
Root [25] = test: Drug uptake in Geranium molle root at 400 uM after 14 days measured per gm of dry weight by LC-MS analysis; assay type: ADME; details: 336 h; method in brief: as §3
Root [26] = test: Drug uptake in Silene noctiflora root at 400 uM after 14 days measured per gm of dry weight by LC-MS analysis; assay type: ADME; details: 336 h; method in brief: as §3
Amaranthus caudatus = test: Phytotoxicity against Amaranthus caudatus assessed as root growth inhibition at 100 to 400 uM after 2 weeks by agar medium bioassay; assay type: functional, organism-based; method in brief: as §2
Root [27] = test: Drug metabolism in Echinochloa crus-galli (barnyard grass) root assessed as transformation to pratensein at 400 uM after 14 days measured per gm of dry weight by LC-MS analysis; assay type: ADME; details: 336 h; method in brief: as §1
Root [28] = test: Drug metabolism in Echinochloa crus-galli (barnyard grass) root assessed as transformation to pratensein at 20 uM after 14 days measured per gm of dry weight by LC-MS analysis; assay type: ADME; details: 336 h; method in brief: as §1
Root [29] = test: Drug metabolism in Geranium molle root assessed as transformation to pratensein at 400 uM after 14 days measured per gm of dry weight by LC-MS analysis; assay type: ADME; details: 336 h; method in brief: as §1
Root [30] = test: Drug metabolism in Silene noctiflora root assessed as transformation to pratensein at 400 uM after 14 days measured per gm of dry weight by LC-MS analysis; assay type: ADME; details: 336 h; method in brief: as §1

Question: Which results are given for `COc1ccc(-c2coc3cc(O)cc(O)c3c2=O)cc1` [BIOCHANIN]?
Answer: Drug metabolism (Shoot [1]): 0.2 µmol; Activity (Echinochloa crus-galli): inactive; EC25 (Silene noctiflora): 5.2 µM; EC50 (Silene noctiflora): 35.8 µM; Drug metabolism (Shoot [2]): 4.34 µmol; Drug metabolism (Shoot [3]): 2.36 µmol; Drug metabolism (Root [4]): 2.99 µmol; Drug metabolism (Root [5]): 36.06 µmol; Drug metabolism (Shoot [6]): 0.03 µmol; Drug metabolism (Root [7]): 0.15 µmol; Drug metabolism (Root [8]): 0.07 µmol; Drug metabolism (Root [9]): 0.05 µmol; Drug metabolism (Root [10]): 0.13 µmol; Drug metabolism (Shoot [11]): 0.01 µmol; Drug metabolism (Shoot [12]): 0.02 µmol; Drug metabolism (Shoot [13]): 0.02 µmol; Drug metabolism (Shoot [14]): 0 µmol; Drug metabolism (Shoot [15]): 0 µmol; Drug metabolism (Shoot [16]): 1.5 µmol; Drug metabolism (Root [17]): 0.31 µmol; Drug metabolism (Root [18]): 0.07 µmol; Drug metabolism (Root [19]): 0.01 µmol; Drug uptake (Shoot [20]): 0.67 µmol; Drug uptake (Shoot [21]): 0.05 µmol; Drug uptake (Shoot [22]): 1.13 µmol; Drug uptake (Shoot [23]): 1 µmol; Drug uptake (Root [24]): 2.13 µmol; Drug uptake (Root [25]): 11.46 µmol; Drug uptake (Root [26]): 4.54 µmol; Activity (Amaranthus caudatus): inactive; Drug metabolism (Root [27]): 0.35 µmol; Drug metabolism (Root [28]): 0.38 µmol; Drug metabolism (Root [29]): 0.32 µmol; Drug metabolism (Root [30]): 0.11 µmol
